Measured values: the M2OR odorant receptor database

Biological target: T1, OR5AC2 (Homo sapiens) (UniProt Q9NZP5)
T1 sequence (whole entry): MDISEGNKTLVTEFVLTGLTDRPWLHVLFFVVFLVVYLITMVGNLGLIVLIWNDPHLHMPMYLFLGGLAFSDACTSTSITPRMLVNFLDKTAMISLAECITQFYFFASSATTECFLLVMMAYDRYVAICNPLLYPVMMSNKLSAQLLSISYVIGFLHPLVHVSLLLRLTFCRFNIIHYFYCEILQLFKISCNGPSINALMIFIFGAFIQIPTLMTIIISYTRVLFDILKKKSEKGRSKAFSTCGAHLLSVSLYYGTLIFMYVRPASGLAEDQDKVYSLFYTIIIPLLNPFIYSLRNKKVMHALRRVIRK
Settings: stereoisomer not certain
Outline: (§1)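 Values were gathered from published papers (main text and supplementary material), with extra details requested from the original authors when needed, and checked for typos and inconsistencies. Each receptor–molecule pair is called responsive (active) if the original authors judged the measured signal statistically different from baseline, and non-responsive (inactive) otherwise. Assay methods varied by source, often transient mammalian cell-line luciferase assays. Recorded details include cell line, G-protein, co-transfected protein and tags.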

Row | Structure (SMILES) | odorant receptor agonist call
1 | CCCCCC1COCCC1OC(C)=O (stereo not drawn) | inactive
2 | CCc1ccc(CC(C)(C)C=O)cc1 | inactive
3 | CCCCCC1C(=O)CCC1CC(=O)OC (stereo not drawn) | inactive
4 | CC(C)CCCC(C)(C)O | inactive
5 | CCCCCCCCC(OC(C)=O)OC(C)=O | inactive
6 | OCc1ccccc1 | inactive
7 | CC(C)=CCCC(C)=CCO | inactive
8 | CC(C)(C)C1CCCCC1OCCCCO (stereo not drawn) | inactive
9 | C=CC(C)(O)CCC=C(C)CCC=C(C)C (stereo not drawn) | inactive
10 | CCC=C(C)C(O)CCCCC (stereo not drawn) | inactive
11 | CCCCC1CCC(=O)O1 (stereo not drawn) | inactive
12 | COc1ccc(C)cc1 | inactive

Biological target: T2, OR5AN1 (Homo sapiens) (UniProt Q8NGI8)
T2 sequence (whole entry): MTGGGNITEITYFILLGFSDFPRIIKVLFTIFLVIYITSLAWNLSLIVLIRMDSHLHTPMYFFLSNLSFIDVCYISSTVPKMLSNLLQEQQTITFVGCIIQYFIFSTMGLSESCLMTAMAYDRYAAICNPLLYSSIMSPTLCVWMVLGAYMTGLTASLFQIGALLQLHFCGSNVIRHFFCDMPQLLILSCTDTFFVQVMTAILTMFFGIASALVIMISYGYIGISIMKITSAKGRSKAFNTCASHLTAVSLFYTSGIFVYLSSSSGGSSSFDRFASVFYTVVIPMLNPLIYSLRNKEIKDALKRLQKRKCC
Settings: stereoisomer not certain
Outline: as §1

Row | Structure (SMILES) | odorant receptor agonist call
13 | CC1CC=CCCCCCCCCC(=O)C1 (stereo not drawn) | active
14 | O=C1CCCCCCCCC1 | inactive
15 | CC1CCCCCCCCCCCC(=O)C1 (stereo not drawn) | active
16 | O=C1CCCC=CCCCCCCCCCC1 | active
17 | CCCCCCCC(=O)CCCCCCC | inactive
18 | CC1CC=CCCCCCCCCCC(=O)C1 (stereo not drawn) | active
19 | OC1CCCCCCCCCCCCCC1 | inactive
20 | O=C1CCCCCCCCCCCCCC1 | active
21 | CC1C(C)(C)C2=C(C(=O)CCC2)C1(C)C (stereo not drawn) | inactive
22 | O=C1CCCCCC=CCCCCCCCCO1 | active
23 | CCC(=O)OCC(C)(C)OC(C)C1CCCC(C)(C)C1 (stereo not drawn) | inactive
24 | O=C1CCCCCCCCCC1 | inactive
25 | O=C1C=CCCCCCCCCCCCCO1 | active
26 | C1CCCCCCCCCCCCCC1 | inactive
27 | CCCCCCCCCCCCCC(C)=O | inactive
28 | O=C1CCCCCCC=CCCCCCCC1 | active
